# High-throughput results (PubChem BioAssay)
# In the library only some 1.4% were active in any assay of this set; here they are far more common.
# TbMetRS inhib: Trypanosoma brucei MetRS inhibition; purified T. brucei MetRS, ATP depletion, Kinase-Glo luminescence; inhibition, % at 11.9 µM; 360,000 tested, 0.4% active; AID 624268;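 active means inhibition above a per-plate cutoff of the control wells' mean inhibition plus 3 SD, cut at about 5.5% in these data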;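 further: 0% = DMSO wells median and 100% = median of wells with control inhibitor compound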
#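 Assay system: T. brucei methionyl-tRNA synthetase, purified | Medium: HEPES buffer with MgCl2, KCl, DTT, spermine, BSA, pyrophosphatase | Compound: 11.9 µM single point | Incubation: 15 min enzyme-compound preincubation, 2 h reaction, 10 min detection, 25 °C | Measured by: Kinase-Glo luciferase luminescence reporting remaining unconsumed ATP | Measure: % inhibition normalized to control-well medians | Replication: Singlicate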
# CAL PDZ FP-1: CAL PDZ (human) peptide binding inhibition; purified CAL PDZ, TMR-peptide fluorescence polarization, 1 h; 300,000 tested, 0.92% active; inhibition, % at 24.9 µM; Q9HD26;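 active means mean inhibition of at least 30% with at least half of replicates also reaching 30%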;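 further: 0% = DMSO neutral control and 100% = excess unlabeled competitor peptide PRC23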
# CAL PDZ FP-2: human CAL PDZ-peptide interaction inhibition | Q9HD26 | purified CAL PDZ, TMR-peptide fluorescence polarization, 1 h | inhibition, % at 20 µM | 330,000 tested, 0.02% active;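 active means highest replicate inhibition of at least 40%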;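 further: plate controls were DMSO neutral control wells for no effect and unlabeled competitor peptide control wells for full effect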
#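 Assay system – tagged CAL PDZ protein CerCALP, purified · Timing – 1 h at RT · Compound – single point, 20 µM · Measured by – fluorescence polarization from S- and P-plane intensities, G-factor corrected · Evaluation – inhibition from polarization loss · Probe or stimulus – TMR reporter peptide T*-PRC34 · Buffer or medium – pH 7.4 phosphate-saline buffer, reducing agent, detergent, IgG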
# CDK5 p35 inh: blocks human CDK5/p35 kinase activity; AID 488839; inhibition, % at 10 µM; 330,000 tested, 0.01% active; Recombinant CDK5/p35, ADP-Glo luminescence, 60 min; Q00535+Q15078;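 active means highest replicate inhibition of at least 50% and at least 75% of replicates reaching 50%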;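 further: plate controls were DMSO neutral control for no effect and GW8510 at 10 µM for full effect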
# Target sequence (Q00535 whole entry, looked up): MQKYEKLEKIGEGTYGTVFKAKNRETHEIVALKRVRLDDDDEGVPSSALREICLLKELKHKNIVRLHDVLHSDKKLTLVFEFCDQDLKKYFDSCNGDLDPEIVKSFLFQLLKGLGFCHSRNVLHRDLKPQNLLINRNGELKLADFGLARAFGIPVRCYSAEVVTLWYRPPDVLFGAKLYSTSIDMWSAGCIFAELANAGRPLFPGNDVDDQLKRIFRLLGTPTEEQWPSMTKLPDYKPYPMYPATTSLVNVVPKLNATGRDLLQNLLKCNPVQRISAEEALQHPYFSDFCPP
# Target sequence (Q15078 whole entry, looked up): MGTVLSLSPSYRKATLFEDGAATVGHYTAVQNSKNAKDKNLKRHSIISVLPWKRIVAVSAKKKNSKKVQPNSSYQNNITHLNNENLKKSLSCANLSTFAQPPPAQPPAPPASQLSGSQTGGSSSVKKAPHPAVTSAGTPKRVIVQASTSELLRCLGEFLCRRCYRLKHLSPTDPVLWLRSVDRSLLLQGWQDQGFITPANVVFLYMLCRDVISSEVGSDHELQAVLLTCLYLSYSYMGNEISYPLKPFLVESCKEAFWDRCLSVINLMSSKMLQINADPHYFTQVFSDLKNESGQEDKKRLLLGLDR
# PvdQ inh: blocks Pseudomonas aeruginosa PvdQ acylase activity. 340,000 tested, 0.063% active. purified PvdQ acylase, fluorescence plate reader. inhibition, % at 10 µM; in the data active means inhibition above about 30%, passing the limit was not always enough;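 further: 0% = vehicle neutral wells and 100% = reference inhibitor wells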
# DYRK1A inh: inhibitors of rat Dyrk1A kinase; Q63470; ADP-Glo luminescence, NFATc1 peptide; inhibition, % at 12.5 µM; 310,000 tested, 0.43% active; AID 504441; in the data active means inhibition above about 50%;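 further: plate controls were vehicle with enzyme for no effect and no enzyme for full effect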
# The depositor's hits bear a star; ? = inconclusive; · = no result shown.
SMILES,TbMetRS inhib,CAL PDZ FP-1,CAL PDZ FP-2,CDK5 p35 inh,PvdQ inh,DYRK1A inh
Cc1ccc(S(=O)(=O)N2CCCCC2)cc1NC(=O)c1ccc(=O)[nH]c1,-0.2,·,·,·,·,·
Cc1cc2nc(/C(C#N)=C/c3ccncc3)[nH]c2cc1C,0.6,107.1*,15.1,0.6,-10.2,3.1
O=C1CC(c2nc3ccccc3[nH]2)CN1c1ccccc1F (stereo unspecified),2.2,·,-0.1,-1.2,2.3,-3.1
CCOC(=O)c1cc(OCC)c2c(ccc3cc(OC)ccc32)n1,0.2,·,·,·,·,·
Cn1c(=O)c2sc3c(c2n(CC(=O)Nc2ccccc2)c1=O)COC(C)(C)C3,0.3,31.5*,-1.0,0.6,-19.3,2.9
CCn1nc(C)c(CNC(=O)c2ccc(OC3CCN(Cc4ccccn4)CC3)cc2)c1C,-0.3,50.2*,-0.7,0.0,-11.0,-5.8
CSc1ccc(Cn2c(C)c(C(=O)NCc3ccc4c(c3)OCO4)sc2=O)cc1,0.2,·,·,·,·,·
CN(C)S(=O)(=O)Oc1ccc(C(=O)Nc2cccc(C(F)(F)F)c2)cc1,-0.8,38.2*,-0.4,-0.2,-11.2,-5.7
COc1ccc(NC(=O)COC(=O)C2CCN(S(=O)(=O)c3cccs3)CC2)cc1,-0.1,1.9,-0.9,0.1,-10.9,-0.2
CCSc1nnc(NC(=O)c2ccco2)s1,-0.9,1.3,-0.6,0.4,12.5,-1.1
O=C(NC(c1ccccc1)c1cnccn1)C1CCN(CCOc2ccc(Cl)cc2Cl)CC1 (stereo unspecified),0.2,·,·,·,·,·
COc1ccc(CC(=O)OCC(=O)NCc2ccc(Cl)cc2)cc1,-0.9,6.0,-1.6,0.2,5.6,1.7
CCCCCCN1C[C@H](n2cc(C3CC3)nn2)[C@@H](O)C[C@@H]1c1ccc(Cl)cc1,-0.3,·,·,·,·,·
Cc1ccc(C(=O)NCCc2nnc3ccc(SCC(=O)Nc4nnc(C)s4)nn23)cc1,-0.2,·,·,·,·,·
COC(=O)c1ccccc1-c1c2ccc(=N)cc-2oc2cc(N)ccc12,-0.5,·,108.8*,3.8,-9.4,7.8
Nc1nc(Cl)cc(N2CCCC2)n1,-0.1,-4.6,-1.0,0.4,-0.4,0.5
COc1cccc(CNc2ccc(S(=O)(=O)Nc3nccs3)cc2)c1O,0.3,-5.0,-1.8,0.8,-3.7,-0.2
Nn1c(SCC(=O)Nc2cccc(S(N)(=O)=O)c2)nnc1C1CC1,-0.5,69.6*,0.1,-1.5,-10.4,10.8
CCN1C(=O)CS/C1=N\S(=O)(=O)c1ccccc1,0.7,76.0*,-0.2,0.3,-7.9,-3.7
COc1ccc(CN2C(=O)C(CC(=O)NCCc3ccccn3)CC(C(=O)N3CCCCCC3)=C2C)cc1 (stereo unspecified),-0.3,·,·,·,·,·
CC(C)CC1C(=O)N(Cc2cn(Cc3ccco3)nn2)CCS(=O)(=O)N1Cc1ccc(-c2ccccc2)cc1 (stereo unspecified),-0.5,·,·,·,·,·
CCOC(=O)c1ccc(-c2ccc(C=O)o2)cc1,-0.2,64.1*,-1.1,0.9,?,20.5
COc1ccc(NC(=O)CSc2nc3ncccc3[nH]2)cc1OC,5.2,-8.1,-5.0,1.0,-23.2,-1.8
COC(=O)c1sc2nc(C)nc(SCC(=O)C(C)(C)C)c2c1C,-0.7,43.0*,-1.3,0.5,-7.2,2.7
COc1ccc(S(=O)(=O)N2CCC(C(=O)N[C@H](C(=O)N3CCCC3)C(C)C)CC2)cc1,-0.1,93.7*,-0.2,-0.1,-18.4,2.9
SMILES,TbMetRS inhib,CAL PDZ FP-1,CAL PDZ FP-2,CDK5 p35 inh,PvdQ inh,DYRK1A inh
COc1cccc(CNC(=O)[C@@H]2CCCN2C(=O)[C@H]2CCCCN2C(=O)OC(C)(C)C)c1,-0.8,·,·,·,·,·
CC(=O)c1cccc(NC(=O)c2cccc3ccccc23)c1,0.6,52.3*,-1.1,-0.8,-3.0,0.3
CC(=O)Nc1cccc(NC(=O)CCNC(=O)c2ccc(Cl)cc2)c1,-1.0,-4.1,-0.3,0.8,9.4,-0.7
COc1ccc(S(=O)(=O)N2CCCCCC2)cc1NC(C)C(=O)Nc1ccc(NC(C)=O)cc1 (stereo unspecified),-0.1,48.2*,-0.3,1.1,-11.4,2.5
COc1ccc(-n2nnc3c(SCC(=O)N4CCCc5ccccc54)ncnc32)cc1,-0.1,60.1*,14.6,0.5,-10.9,-4.2
Cc1ccc(OCC(=O)Nc2c(C)ccc3nsnc23)cc1,-0.5,52.4*,-0.2,0.3,-4.7,-1.7
CC(C)=CCC[C@H](C)C[C@@H]1CC2=C(C(=O)OC(C)(C)O2)[C@@H](c2ccc(F)cc2)O1,-0.5,·,·,·,·,·
Fc1ccc(-c2nc3ccc(Cl)cn3c2Cc2cccc(F)c2)cc1,-0.2,·,·,·,·,·
O=c1[nH][nH]c2c(N=Cc3ccccc3O)ccc(F)c12,0.7,-6.8,1.2,-2.1,-9.5,58.0*
COC(=O)c1cc(S(=O)(=O)NCCN2CCN(c3ccccc3F)CC2)c[nH]1,-0.3,46.6*,-1.4,1.2,-10.8,8.5
C(=N\Nc1nc2ccccc2[nH]1)/c1ccc2c(c1)OCO2,3.6,·,-0.8,-0.3,-4.1,16.6
O=C(CSc1nnnn1-c1ccccc1)c1ccc(O)cc1O,-0.2,42.8*,-1.5,-0.2,-7.9,10.6
O=[N+]([O-])c1ccc(-c2nc(Nc3cccc(O)c3)c3ccccc3n2)cc1,0.8,78.5*,·,1.1,-10.7,25.3
CCC(C)(C)NC(=O)CN(Cc1ccco1)C(=O)CCC(=O)Nc1nccs1,0.7,64.3*,0.1,1.0,-12.9,3.7
COc1cccc(CN2CC(C(=O)NCCc3ccccc3C(F)(F)F)CCC2=O)c1 (stereo unspecified),-0.7,57.2*,-0.6,-1.5,-3.0,-1.9
N#Cc1ccc(NC(=S)N2CCC3CC2c2cc(-c4ccc5c(c4)OCO5)ccc23)cc1 (stereo unspecified),-0.2,·,·,·,·,·
CCN(C)C1CN(Cc2cn(Cc3cccc(C(F)(F)F)c3)nn2)S(=O)(=O)C1 (stereo unspecified),-1.0,·,·,·,·,·
C=CCNc1oc(-c2cccs2)nc1S(=O)(=O)c1ccccc1,0.4,38.6*,3.7,1.2,-19.9,-5.9
CN(C)c1nc(NCc2ccccc2)nc(Oc2ccc(=O)[nH]n2)n1,-0.2,40.0*,-0.5,-0.9,-10.9,-0.9
COc1ccc(Cl)cc1C=CC=Nc1ccccc1O,0.3,-3.2,-0.7,0.5,-7.3,-2.6
Nc1nonc1C(=O)NCCNCc1ccccc1OCc1ccccc1F,-0.4,74.2*,-1.4,-0.1,-11.3,3.8
Cc1cc(=O)c2ccccc2s1,-2.3,-3.6,1.0,-0.1,16.4,13.5
COc1ccc(OC)c(C(C[N+](=O)[O-])c2c(C)cc3ccccn23)c1 (stereo unspecified),0.5,47.9*,-0.3,-0.8,-17.8,0.6
CCCCCCCCNC(=O)CC(NS(=O)(=O)c1ccc(NC(C)=O)cc1)C(C)C (stereo unspecified),1.8,-1.0,-1.9,-0.1,-14.9,·
